Measured values taken from ChEMBL document CHEMBL1139940, “2-Aryl-2-hydroxyethylamine substituted 4-oxo-4,7-dihydrothieno[2,3-b]pyridines as broad-spectrum inhibitors of human herpesvirus polymerases” (Bioorg Med Chem Lett, 2007).
In brackets after ≈: the same amount, converted by molar mass.

Assays:
[1] = molecular target: T1, DNA polymerase catalytic subunit (Human cytomegalovirus (strain AD169) (HHV-5) (Human herpesvirus 5), UniProt P08546); experiment: Inhibition of HCMV DNA polymerase by scintillation proximity assay; parameters: species or system Human betaherpesvirus 5
T1 sequence (P08546 whole entry): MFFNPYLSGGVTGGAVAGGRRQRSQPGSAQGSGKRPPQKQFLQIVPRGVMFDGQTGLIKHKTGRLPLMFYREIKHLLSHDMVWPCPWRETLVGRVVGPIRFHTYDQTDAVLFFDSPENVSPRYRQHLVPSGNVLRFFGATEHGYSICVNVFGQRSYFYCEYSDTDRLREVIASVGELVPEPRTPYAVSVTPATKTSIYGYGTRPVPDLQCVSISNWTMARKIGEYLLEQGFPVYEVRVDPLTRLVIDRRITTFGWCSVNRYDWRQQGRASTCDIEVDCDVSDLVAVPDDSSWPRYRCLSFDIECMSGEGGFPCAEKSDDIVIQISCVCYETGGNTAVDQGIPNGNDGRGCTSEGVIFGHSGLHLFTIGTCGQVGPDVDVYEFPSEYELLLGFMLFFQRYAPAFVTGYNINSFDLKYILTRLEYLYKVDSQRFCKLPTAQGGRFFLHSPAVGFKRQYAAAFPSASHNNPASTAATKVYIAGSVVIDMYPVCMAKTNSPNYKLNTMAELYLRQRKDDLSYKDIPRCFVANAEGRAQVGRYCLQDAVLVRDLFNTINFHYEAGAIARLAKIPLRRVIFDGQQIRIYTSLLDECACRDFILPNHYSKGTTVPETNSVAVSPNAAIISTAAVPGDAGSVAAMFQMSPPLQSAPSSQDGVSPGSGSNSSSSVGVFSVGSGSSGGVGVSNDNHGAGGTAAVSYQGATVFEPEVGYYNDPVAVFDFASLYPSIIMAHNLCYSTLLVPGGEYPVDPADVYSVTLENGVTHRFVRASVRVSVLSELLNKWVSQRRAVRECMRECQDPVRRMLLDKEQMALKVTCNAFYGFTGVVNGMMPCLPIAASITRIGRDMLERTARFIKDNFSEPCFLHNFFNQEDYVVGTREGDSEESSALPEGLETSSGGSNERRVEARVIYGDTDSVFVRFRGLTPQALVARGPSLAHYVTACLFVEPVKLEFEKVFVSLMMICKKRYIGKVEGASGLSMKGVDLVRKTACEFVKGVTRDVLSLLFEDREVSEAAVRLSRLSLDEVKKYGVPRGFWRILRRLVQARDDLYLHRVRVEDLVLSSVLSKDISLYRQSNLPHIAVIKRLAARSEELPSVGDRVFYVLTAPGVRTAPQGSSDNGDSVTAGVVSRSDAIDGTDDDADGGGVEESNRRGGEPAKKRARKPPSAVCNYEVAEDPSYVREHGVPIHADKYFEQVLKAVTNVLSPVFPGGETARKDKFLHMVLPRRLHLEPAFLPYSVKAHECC
Procedure, shortened: (§1)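 Purified viral or human DNA polymerase; incorporation of 3H-labeled nucleotide into template-primer measured by scintillation proximity.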

[2] = test system: Human betaherpesvirus 5; experiment: Antiviral activity against HCMV Davis in HFF cells by plaque reduction assay; format: functional, organism-based; conditions: Human betaherpesvirus 5, Davis
Procedure, shortened: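 Plaque reduction in human foreskin fibroblasts infected with Davis strain; values are means of at least two experiments, SD given.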

[3] = Inhibition of HSV1 DNA polymerase by scintillation proximity assay; parameters: species or system Human alphaherpesvirus 1; procedure, shortened: as §1
[4] = Inhibition of VZV DNA polymerase by scintillation proximity assay; parameters: species or system Human alphaherpesvirus 3; procedure, shortened: as §1
[5] = test system: Human alphaherpesvirus 1; experiment: Antiviral activity against HSV1 KOS in Vero cells by plaque reduction assay; format: functional, organism-based; conditions: Human alphaherpesvirus 1, KOS
[6] = test system: Human alphaherpesvirus 3; experiment: Antiviral activity against VZV Webster in HFF cells by plaque reduction assay; format: functional, organism-based; conditions: Human alphaherpesvirus 3, Webster
[7] = Cytotoxicity against HFF cells after 3 days; format: cell-based; conditions: human
Procedure, shortened: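 Subconfluent replicating HFF monolayers exposed to compound for 3 days; viability scored by microscopic evaluation and quantitative neutral red dye uptake; CC50 from a single determination.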

[8] = Inhibition of human DNA polymerase alpha by scintillation proximity assay; procedure, shortened: as §1
[9] = Inhibition of human DNA polymerase gamma by scintillation proximity assay; procedure, shortened: as §1
[10] = Inhibition of human DNA polymerase delta by scintillation proximity assay; procedure, shortened: as §1
[11] = test system: Human gammaherpesvirus 4; experiment: Antiviral activity against EBV in GG68 cells after 72 hrs; format: functional, organism-based; conditions: human gammaherpesvirus 4, GG68, 72 h
Procedure, shortened: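 GG68 cells induced into lytic replication with 40 ng/mL TPA plus 4 mM n-butyric acid; compound added at 0.5% final DMSO; 72 h at 37 °C, then cells lysed and DNA harvested.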

[12] = Oral bioavailability in rat at 15 mg/kg; format: ADME, organism-based; conditions: in vivo
[13] = Oral bioavailability in dog at 15 mg/kg; format: ADME, organism-based, Canis lupus familiaris; conditions: in vivo
[14] = Inhibition of EBV DNA polymerase by T7 quick-coupled transcription-translation system; parameters: species or system human gammaherpesvirus 4
Procedure, shortened: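 EBV polymerase plus BMRF-1 in 50 mM Tris pH 8, 70 mM NH4SO4, 10 mM MgCl2, dCTP/dTTP/dGTP, 0.5 µCi 32P-dATP, 100 µg/mL activated calf thymus DNA; compound added before enzyme, 1% final DMSO; 30 min at 37 °C; TCA precipitation onto glass filters, incorporated 32P counted by scintillation.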

[15] = Aqueous solubility of the compound; format: physicochemical

Row | Compound | IC50 [1] | IC50 [2] | other results
1 | Cn1cc(C(=O)NCc2ccc(Cl)cc2)c(=O)c2cc(CN(CC(O)c3ccccc3)C3CC3)sc21 (centres undefined) | 8900 nM | > 5000 nM | –
2 | CC(C)N(Cc1cc2c(=O)c(C(=O)NCc3ccc(Cl)cc3)cn(C)c2s1)CC(O)c1ccccc1 (centres undefined) | 2040 nM | 1600 nM | –
3 | CN(Cc1cc2c(=O)c(C(=O)NCc3ccc(F)cc3)cn(C)c2s1)CC(O)c1ccc(F)cc1 (centres undefined) | 220 nM | 200 nM | –
4 | CN(Cc1cc2c(=O)c(C(=O)NCc3cccc(Cl)c3)cn(C)c2s1)C[C@@H](O)c1ccccn1 | 61 nM | 100 nM | IC50 [3]: 76 nM; IC50 [4]: 21 nM; IC50 [5]: 3000 nM; IC50 [6]: 2 nM; CC50 at 72 h [7]: > 100000 nM; IC50 [8]: > 40000 nM; IC50 [9]: > 40000 nM; IC50 [10]: > 40000 nM; IC50 [11]: 200 nM; bioavailability [12]: 45%; bioavailability [13]: 76%; IC50 [14]: 70 nM
5 | CC(O)CN(C)Cc1cc2c(=O)c(C(=O)NCc3ccc(Cl)cc3)cn(C)c2s1 (centres undefined) | 3530 nM | 1500 nM | –
6 | Cn1cc(C(=O)NCc2ccc(Cl)cc2)c(=O)c2cc(CN(CCO)CC(O)c3ccccc3)sc21 (centres undefined) | 1580 nM | 400 nM | –
7 | CN(Cc1cc2c(=O)c(C(=O)NCc3ccc(Cl)cc3)cn(C)c2s1)CC(O)c1nccs1 (centres undefined) | 235 nM | 200 nM | –
8 | CN(Cc1cc2c(=O)c(C(=O)NCc3ccc(Cl)cc3)cn(C)c2s1)CC(O)c1ccco1 (centres undefined) | 77 nM | 30 nM | solubility [15]: 0.4 µM (≈ 0.194 µg/mL)
9 | CN(Cc1cc2c(=O)c(C(=O)NCc3ccc(Cl)cc3)cn(C)c2s1)C[C@@H](O)c1cnccn1 | 37 nM | 15 nM | IC50 [3]: 76 nM; IC50 [4]: 19 nM; IC50 [5]: 1600 nM; IC50 [6]: 7 nM; CC50 at 72 h [7]: > 100000 nM; IC50 [8]: > 40000 nM; IC50 [9]: > 40000 nM; IC50 [10]: > 40000 nM; bioavailability [12]: 21%; bioavailability [13]: 66%
10 | CN(Cc1cc2c(=O)c(C(=O)NCc3ccc(Cl)cc3)cn(C)c2s1)CC(O)c1ccc(C#N)cc1 (centres undefined) | 315 nM | 300 nM | –
11 | CN(Cc1cc2c(=O)c(C(=O)NCc3ccc(Cl)cc3)cn(C)c2s1)CC(O)c1ccc(O)cc1 (centres undefined) | 100 nM | 57 nM | –
12 | C[C@H](O)CN(C)Cc1cc2c(=O)c(C(=O)NCc3ccc(Cl)cc3)cn(C)c2s1 | 35 nM | – | –
13 | Cn1cc(C(=O)NCc2ccc(Cl)cc2)c(=O)c2cc(CNCC(O)c3ccccc3)sc21 (centres undefined) | 8400 nM | > 5000 nM | –
14 | CN(Cc1cc2c(=O)c(C(=O)NCc3ccc(Cl)cc3)cn(C)c2s1)CC(O)c1ccncc1 (centres undefined) | 200 nM | 85 nM | –
15 | CN(Cc1cc2c(=O)c(C(=O)NCc3ccc(Cl)cc3)cn(C)c2s1)CC(O)c1cccs1 (centres undefined) | 175 nM | 250 nM | –
16 | Nc1nc(O)c2ncn(COC(CO)CO)c2n1 [GANCICLOVIR] | – | – | CC50 at 72 h [7]: > 100000 nM
17 | CN(Cc1cc2c(=O)c(C(=O)NCc3ccc(Cl)cc3)cn(C)c2s1)CC(O)c1cnccn1 (centres undefined) | 85 nM | 65 nM | solubility [15]: 72 µM (≈ 35.9 µg/mL)

Row | Compound | IC50 [1] | IC50 [2] | other results
18 | CN(Cc1cc2c(=O)c(C(=O)NCc3cccc(Cl)c3)cn(C)c2s1)CC(O)c1cccnc1 (centres undefined) | 160 nM | 60 nM | –
19 | CN(Cc1cc2c(=O)c(C(=O)NCc3ccc(Cl)cc3)cn(C)c2s1)CC(O)c1ccccc1 (centres undefined) | 100 nM | 180 nM | –
20 | CN(Cc1cc2c(=O)c(C(=O)NCc3ccc(Cl)cc3)cn(C)c2s1)C[C@H](O)c1ccccc1 | 2550 nM | – | IC50 [3]: 10500 nM; IC50 [4]: 5000 nM
21 | CN(Cc1cc2c(=O)c(C(=O)NCc3ccc(Cl)cc3)cn(C)c2s1)CC(O)c1ncccn1 (centres undefined) | 100 nM | 100 nM | –
22 | COc1cccc(C(O)CN(C)Cc2cc3c(=O)c(C(=O)NCc4ccc(Cl)cc4)cn(C)c3s2)c1 (centres undefined) | 87 nM | 20 nM | –
23 | CN(Cc1cc2c(=O)c(C(=O)NCc3cccc(Cl)c3)cn(C)c2s1)CC(O)c1ccccn1 (centres undefined) | 86 nM | 90 nM | solubility [15]: 9 µM (≈ 4.47 µg/mL)
24 | CN(Cc1cc2c(=O)c(C(=O)NCc3ccc(Cl)cc3)cn(C)c2s1)CC(O)c1cc2ccccc2o1 (centres undefined) | 12 nM | 150 nM | –
25 | CN(Cc1cc2c(=O)c(C(=O)NCc3ccc(Cl)cc3)cn(C)c2s1)CC(O)c1ccc2ccccc2n1 (centres undefined) | 65 nM | 40 nM | –
26 | Nc1nc2c(ncn2COCCO)c(=O)[nH]1 [ACYCLOVIR] | – | – | CC50 at 72 h [7]: > 100000 nM; IC50 [11]: 6900 nM
27 | O=C(O)P(=O)(O)O [FOSCARNET] | – | – | IC50 [9]: < 280 nM
28 | CN(Cc1cc2c(=O)c(C(=O)NCc3ccc(Cl)cc3)cn(C)c2s1)CC(O)c1ccoc1 (centres undefined) | 250 nM | 400 nM | –
29 | CC(C)C(O)CN(C)Cc1cc2c(=O)c(C(=O)NCc3ccc(Cl)cc3)cn(C)c2s1 (centres undefined) | 17500 nM | > 5000 nM | –
30 | CCN(Cc1cc2c(=O)c(C(=O)NCc3ccc(Cl)cc3)cn(C)c2s1)CC(O)c1ccccc1 (centres undefined) | 240 nM | 450 nM | –
31 | CN(Cc1cc2c(=O)c(C(=O)NCc3ccc(Cl)cc3)cn(C)c2s1)C[C@@H](O)c1ccccc1 | – | – | IC50 [3]: 400 nM; IC50 [4]: 200 nM
32 | CN(Cc1cc2c(=O)c(C(=O)NCc3ccc(Cl)cc3)cn(C)c2s1)CC(O)c1cccc(C#N)c1 (centres undefined) | 66 nM | 100 nM | –
33 | CN(Cc1cc2c(=O)c(C(=O)NCc3cccc(Cl)c3)cn(C)c2s1)CC(O)c1ccc(F)cc1 (centres undefined) | 203 nM | 250 nM | –
